pIC50: −log10 of the molar value.
What was measured:
Pepsin A (Sus scrofa) = Pepsin A (Sus scrofa) (UniProt P00791); assay: Inhibition of porcine pepsin enzyme at 1*10e-5; conditions: concentration not given here
Renin [1] = target: T1, Renin (Homo sapiens, UniProt P00797); assay: Inhibition of purified human renin (pH 6.0)
T1 sequence (P00797 whole entry): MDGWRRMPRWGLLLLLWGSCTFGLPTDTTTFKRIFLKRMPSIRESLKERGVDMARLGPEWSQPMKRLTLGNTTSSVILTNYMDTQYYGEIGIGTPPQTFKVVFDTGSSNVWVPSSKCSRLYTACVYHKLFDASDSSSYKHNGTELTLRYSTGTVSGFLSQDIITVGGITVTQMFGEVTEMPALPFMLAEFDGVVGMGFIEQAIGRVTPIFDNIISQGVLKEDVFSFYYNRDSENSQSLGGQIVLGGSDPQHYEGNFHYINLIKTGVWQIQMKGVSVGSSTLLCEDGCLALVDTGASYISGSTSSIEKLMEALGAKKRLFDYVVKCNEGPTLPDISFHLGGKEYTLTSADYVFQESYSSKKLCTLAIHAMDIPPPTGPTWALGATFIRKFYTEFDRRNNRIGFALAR

Renin [2] = target: T1, Renin; assay: Inhibition of human plasma renin (pH 7.4); assay type: cell-free
Summary of the method: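 Plasma renin assay at pH 7.4, adapted from an earlier method: 0.10 M HEPES buffer in place of maleate, incubation lengthened to 2.5 h, and angiotensin I measured by radioimmunoassay on the whole incubation sample. IC50 reported in nM.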

Cathepsin D (Bos taurus) = target: T2, Cathepsin D (Bos taurus) (UniProt P80209); assay: Inhibition of bovine cathepsin D at 1*10e-5; conditions: concentration not given here
T2 sequence (whole entry): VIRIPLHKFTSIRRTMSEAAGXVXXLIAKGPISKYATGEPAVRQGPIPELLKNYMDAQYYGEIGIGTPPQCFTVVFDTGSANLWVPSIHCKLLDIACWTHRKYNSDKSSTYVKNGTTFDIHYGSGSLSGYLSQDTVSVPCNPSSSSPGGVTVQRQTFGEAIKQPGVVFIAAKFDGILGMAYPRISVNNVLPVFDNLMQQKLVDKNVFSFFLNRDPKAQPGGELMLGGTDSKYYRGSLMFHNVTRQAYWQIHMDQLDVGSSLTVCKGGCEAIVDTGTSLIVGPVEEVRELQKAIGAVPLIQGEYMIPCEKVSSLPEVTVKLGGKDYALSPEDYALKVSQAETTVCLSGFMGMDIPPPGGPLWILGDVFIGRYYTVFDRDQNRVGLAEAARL

[3] = (§1) Ratio of IC50 value for human plasma renin(pH 7.4) and purified human renin(pH 6.0); assay type: functional
chymotrypsin = assay: The compound was tested […] for chymotrypsin susceptibility (degradation); assay type: ADME
[4] = as §1

Chain of Pepsin A (Sus scrofa) (P00791 60-385 limits assumed): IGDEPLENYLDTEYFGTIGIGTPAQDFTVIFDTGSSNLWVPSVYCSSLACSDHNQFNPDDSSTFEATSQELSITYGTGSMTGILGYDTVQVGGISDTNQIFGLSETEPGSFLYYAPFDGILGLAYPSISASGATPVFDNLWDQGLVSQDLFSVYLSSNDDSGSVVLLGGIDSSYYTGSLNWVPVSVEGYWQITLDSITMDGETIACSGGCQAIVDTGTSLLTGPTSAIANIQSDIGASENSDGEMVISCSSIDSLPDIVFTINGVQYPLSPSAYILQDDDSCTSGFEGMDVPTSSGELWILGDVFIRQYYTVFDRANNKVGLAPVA

inhibition (Pepsin A (Sus scrofa)) [%] | pIC50 (Renin [1]) | pIC50 (Renin [2]) | inhibition (Cathepsin D (Bos taurus)) [%] | half-life (chymotrypsin) [min] | Ratio [4] | Structure (SMILES) | Ratio [3]
2 | 7.85 | 6.85 | 1 |  |  | CC(C)C[C@H](O)[C@H](O)[C@H](CC1CCCCC1)NC(=O)[C@H](Cc1c[nH]cn1)NC(=O)[C@@H](Cc1ccccc1)NC(=O)N1CCOCC1 | 10
 | 9.12 | 8.62 |  | 727 |  | COc1ccc(C[C@H](NC(=O)N2CCOCC2)C(=O)N[C@@H](Cc2cnc[nH]2)C(=O)N[C@@H](CC2CCCCC2)[C@@H](O)[C@@H](O)CC(C)C)cc1 | 
6 | 9.52 | 8.70 | 0 | 9.6 |  | CC(C)C[C@H](O)[C@H](O)[C@H](CC1CCCCC1)NC(=O)[C@H](Cc1c[nH]cn1)NC(=O)[C@H](CCc1ccccc1)NC(=O)N1CCOCC1 | 6.7
4 | 9.38 | 9.17 | 2 | 3.3 |  | CC(C)C[C@H](O)[C@H](O)[C@H](CC1CCCCC1)NC(=O)[C@H](Cc1c[nH]cn1)NC(=O)[C@H](Cc1ccccc1)NC(=O)N1CCC(O)CC1 | 1.6
 | 9.46 | 9.05 |  | 2.2 |  | CC(C)C[C@H](O)[C@H](O)[C@H](CC1CCCCC1)NC(=O)[C@H](Cc1cnc[nH]1)NC(=O)[C@H](Cc1ccccc1)NC(=O)N1CCOCC1 | 
0 |  |  | 0 |  | 2.5 | CC(C)C[C@H](O)[C@H](O)[C@H](CC1CCCCC1)NC(=O)[C@H](Cc1c[nH]cn1)NC(=O)[C@H](Cc1ccccc1)NC(=O)N1CCOCC1 | 
 | 8.59 | 7.19 |  |  |  | CC(C)C[C@H](O)[C@H](O)[C@H](CC1CCCCC1)NC(=O)[C@H](Cc1cnc[nH]1)NC(=O)[C@@H](NC(=O)N1CCOCC1)C(C)(C)c1ccccc1 | 

Further lines, the compound ahead of its results:

Structure (SMILES) | inhibition (Pepsin A (Sus scrofa)) [%] | pIC50 (Renin [1]) | pIC50 (Renin [2]) | inhibition (Cathepsin D (Bos taurus)) [%] | half-life (chymotrypsin) [min] | Ratio [4] | Ratio [3]
CC(C)C[C@H](O)[C@H](O)[C@H](CC1CCCCC1)NC(=O)[C@H](Cc1c[nH]cn1)N(C)C(=O)[C@H](Cc1ccccc1)NC(=O)N1CCOCC1 | 0 | 9.03 | 8.60 | 0 |  |  | 2.7
CC(C)C[C@H](O)[C@H](O)[C@H](CC1CCCCC1)NC(=O)[C@H](Cc1c[nH]cn1)NC(=O)[C@H](Cc1ccccc1)NC(=O)N1CCNCC1 | 0 |  | 8.35 | 0 | 6.9 |  | 6.9
CC(C)C[C@H](O)[C@H](O)[C@H](CC1CCCCC1)NC(=O)[C@H](Cc1c[nH]cn1)NC(=O)/C(=C/c1ccccc1)NC(=O)N1CCOCC1 | 0 | 9.24 | 8.28 | 0 |  |  | 9.1
COc1ccc(C[C@H](NC(=O)N2CCOCC2)C(=O)N[C@@H](Cc2c[nH]cn2)C(=O)N[C@@H](CC2CCCCC2)[C@@H](O)[C@@H](O)CC(C)C)cc1 | 4 |  |  | 3 |  |  | 3.2
CC(C)C[C@H](O)[C@H](O)[C@H](CC1CCCCC1)NC(=O)[C@H](Cc1c[nH]cn1)NC(=O)/C(=C/c1ccccc1)CC(=O)N1CCOCC1 | 8 | 9.10 | 8.68 | 0 | 1260 |  | 2.7
CC(C)C[C@H](O)[C@H](O)[C@H](CC1CCCCC1)NC(=O)[C@H](Cc1c[nH]cn1)NC(=O)[C@@H](NC(=O)N1CCOCC1)C(C)(C)c1ccccc1 | 3 |  |  | 3 |  |  | 25
CC(C)C[C@H](O)[C@H](O)[C@H](CC1CCCCC1)NC(=O)[C@H](Cc1cnc[nH]1)NC(=O)[C@H](Cc1ccccc1)NC(=O)N(C)CCO |  | 9.26 | 9.01 |  | 34.3 |  | 
CC(C)C[C@H](O)[C@H](O)[C@H](CC1CCCCC1)NC(=O)[C@H](Cc1c[nH]cn1)NC(=O)[C@H](Cc1ccccc1)OC(=O)N1CCOCC1 | 0 | 9.09 | 8.52 | 0 | 233 |  | 3.7
CC(C)C[C@H](O)[C@H](O)[C@H](CC1CCCCC1)NC(=O)[C@H](Cc1c[nH]cn1)NC(=O)[C@H](Cc1ccccc1)NC(=O)N(C)CCO | 3 |  |  | 0 |  |  | 1.8
CC(C)C[C@H](O)[C@H](O)[C@H](CC1CCCCC1)NC(=O)[C@H](Cc1c[nH]cn1)NC(=O)[C@@H](CC(=O)N1CCOCC1)Cc1ccccc1 | 0 | 9.54 | 8.89 | 0 | 227 | 4.5 | 
CC(C)C[C@H](O)[C@H](O)[C@H](CC1CCCCC1)NC(=O)[C@H](Cc1c[nH]cn1)NC(=O)[C@H](Cc1ccccc1)NC(=O)N(C)C | 11 | 9.30 | 8.48 | 3 | 17.5 |  | 6.6

Reference: ChEMBL document CHEMBL1124308, “Renin inhibitors. Dipeptide analogues of angiotensinogen utilizing a structurally modified phenylalanine residue to impart proteolytic stability” (J Med Chem, 1988)
